Screening results: PubChem, The Scripps Research Institute Molecular Screening Center
HTR1A agonist: agonists of human 5-HT1a serotonin receptor | P08908 | activation, % at 10 µM | CHO 5-HT1a Ga15 NFAT-bla reporter, FRET ratio; 0% basal, 100% maximal reference agonist | hit rate 0.56% among 65,000;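 active = activation above the screen-wide mean activation plus 3 SD, cut at about 19% in these data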;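 also: 0% = DMSO wells and 100% = 5-CT at EC100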
Target sequence (P08908 whole entry, looked up): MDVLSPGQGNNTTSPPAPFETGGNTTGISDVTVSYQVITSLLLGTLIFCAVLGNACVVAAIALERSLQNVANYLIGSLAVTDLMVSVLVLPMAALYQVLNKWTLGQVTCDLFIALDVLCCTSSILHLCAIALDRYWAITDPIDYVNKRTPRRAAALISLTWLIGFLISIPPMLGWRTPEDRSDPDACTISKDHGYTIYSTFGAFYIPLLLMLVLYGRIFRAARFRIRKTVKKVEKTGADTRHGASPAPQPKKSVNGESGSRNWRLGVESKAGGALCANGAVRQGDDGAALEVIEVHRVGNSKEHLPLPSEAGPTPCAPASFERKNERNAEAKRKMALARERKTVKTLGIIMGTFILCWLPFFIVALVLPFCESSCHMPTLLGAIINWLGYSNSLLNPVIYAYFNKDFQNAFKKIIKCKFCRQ
S1P3 ag: agonists of human S1P3 receptor; activation, % at 4.5 µM; hit rate 0.1% among 60,000; AID 373; S1P3 NFAT-BLA reporter cells, agonism, FRET ratio; relative to 1 µM S1P, basal subtracted;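 active = activation above the screen-wide mean plus 3 SD, cut at about 4.5% in these data, passing the limit was not always enough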
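Measure – % activation relative to 1 µM S1P (100%), per plate · System – stable CHO line with human S1P3, Gα16, NFAT-BLA reporter · Timing – cells plated overnight, compound 4 h 37 °C, substrate 2 h RT · Technique – fluorescent BLA substrate, ex 405 nm, em 460/535 nm ratio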
S1P1 ag-PAM: S1P1 (human) agonism or agonism potentiation; P21453; S1P1 CRE-bla cells, forskolin, beta-lactamase FRET, potentiator mode; S1P1 agonist co-added at EC20, 2 nM; 100% = saturating reference agonist, 0% = basal; activation, % at 9.5 µM; hit rate 0.57% among 56,000; AID 449;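 active = activation above a cutoff set at the mean activation of all tested compounds plus 3 SD, cut at about 54% in these data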;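 also: forskolin at 4 µM as EC80 and the EC20 agonist is SEW2871; 100% = SEW2871 at its EC100 plus forskolin at EC80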
5HT1a antag: blocks the human serotonin 5-HT1a receptor; inhibition, % at 10 µM; P08908; CHO 5-HT1a Ga15 NFAT-bla reporter, antagonist mode; hit rate 0.68% among 62,000;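 active = inhibition above the mean of all tested compounds plus 3 SD, cut at about 43% in these data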;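 also: receptor stimulated by 5-CT agonist at 100 nM near EC80; beta-lactamase reporter measured by ratiometric fluorescence of a cleavable substrate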
HTR1E antagonist: 5-HT1E (human) receptor antagonism; P28566; CHO 5-HT1E Ga15 NFAT-bla reporter, FRET, antagonist; inhibition, % at 6 µM; hit rate 0.99% among 65,000;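 active = inhibition above a set limit, the mean inhibition across every tested compound plus 3 SD, cut at about 29% in these data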;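 also: signal is the 460 over 535 nm emission ratio of beta-lactamase substrate; 0% = agonist plus DMSO wells and 100% = wells without agonist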
5HT1E ag: agonists of human 5-HT1E serotonin receptor. P28566. CHO 5-HT1E Ga15 NFAT-bla reporter, FRET; 0% DMSO wells, 100% control agonist wells. activation, % at 6 µM. hit rate 0.69% among 65,000. AID 574;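 active = activation above a set limit, the screen-wide mean activation plus 3 SD, cut at about 8.5% in these data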;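 also: 100% = positive control agonist at 1 µM giving full maximal response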
* hit, by the source's call; / = no result shown. This is a sample that favours compounds with a hit; in the whole collection about 2.9% have one here.

SMILES	HTR1A agonist	S1P3 ag	S1P1 ag-PAM	5HT1a antag	HTR1E antagonist	5HT1E ag
N#Cc1cc2c(=O)n3ccccc3nc2n(Cc2cccnc2)c1=N	-1	/	/	7	-1	-1
CN(C)CCNC(=O)C(C(=O)c1ccc(F)cc1)n1ccccc1=O (stereo not drawn)	120*	-2	-4	4	0	1
CC1=C(C(=O)OC2CCCCCCC2)C(c2ccc(O)cc2)NC(=O)N1 (stereo not drawn)	-3	-1	22	26	29*	0
CC1CCN(CC(=O)N2c3ccccc3CCc3ccccc32)CC1	1	-1	-10	-7	-1	0
O=C(NCc1cccnc1)c1ccc(Cl)c(Cl)c1	1	0	-13	-7	-7	0
Cc1cc2oc3c(c(=O)c2cc1C)C(c1cccc(Br)c1)N(Cc1ccco1)C3=O (stereo not drawn)	3	-2	3	14	-5	0
COc1ccc(N=c2oc3cc(O)ccc3cc2C(=O)NCC2CCCO2)c(OC)c1 (stereo not drawn)	70*	2	-71	-119	-13	19*
COc1ccc(OC)c(C2=Nn3c(nnc3-c3cc(OC)c(OC)c(OC)c3)SC2)c1	3	1	-33	14	44*	3
Cn1cccc1Cc1nnc(SCC(=O)N2CCOCC2)n1CCc1ccccc1	473*	0	-4	9	-7	1
CC(C)N1CC=C2C(C#N)=C(N)C(C#N)(C#N)C(c3ccccc3)C2C1 (stereo not drawn)	26*	5	12	/	2	4
CC(C)c1nnc(NC(=O)CCS(=O)(=O)c2nc(-c3cccs3)cc(C(F)(F)F)n2)s1	-1	-1	18	36	14	0
CCOc1ccc(-c2cc(NC(=O)Cn3ncc4c3-c3ccccc3OC4)on2)cc1OCC	0	0	-33	-16	13	2
CC(=O)N1CCCc2cc(S(=O)(=O)NCCC3=CCCCC3)ccc21	-4	-1	58	17	12	0
Nc1c(C(=O)OCC2CCCO2)c2nc3ccccc3nc2n1C1CCCC1 (stereo not drawn)	3	-1	-5	39	12	2
COc1ccc(N2CCN(C(c3cccc(OC)c3OC)c3nnnn3C3CCCC3)CC2)cc1 (stereo not drawn)	-1	0	0	44*	4	0
C/C=C/Cn1c(SCc2ccc(C)cc2)nc2c1c(=O)[nH]c(=O)n2C	0	-1	-50	-1	30*	2
O=C(NC1CCCCC1)C(c1ccc(F)cc1)N(Cc1ccco1)C(=O)Cn1nnc2ccccc21 (stereo not drawn)	0	0	-15	38	5	-1
CCc1nn(C(C)C(=O)NC(C)CCc2ccco2)c(=O)c2cc3occc3n12 (stereo not drawn)	4	0	19	6	-6	0
N#C/C(=C(/O)COC(=O)Cc1c[nH]c2ccccc12)c1nc2ccccc2[nH]1	32*	0	16	12	-1	5
C=CCN(C(=O)Cn1c(C(=O)OC)cc2oc(C)cc21)c1ccccc1	1	-1	-13	11	-1	-1
CN1CCN(Cc2nc3c(c(=O)n(C)c(=O)n3C)n2CCc2ccccc2)CC1	0	0	-8	-19	-11	0
Cc1ccc(C)c(NC(=O)c2ccc3c(c2)N(Cc2ccc(F)cc2)C(=O)CS3=O)c1 (stereo not drawn)	47*	0	-28	4	4	0
CN(C)CCN(Cc1ccccc1)c1ccccn1	1	-4	9	/	-2	0
CSC(=O)CC(=O)NC(=O)c1ccccc1	0	0	4	-11	0	0
Cn1c(Cl)nc2c1c(=O)n(Cc1cccc(Br)c1)c(=O)n2C	36*	-4	20	/	4	-1
O=C(O)CN1CCN(Cc2ccc(F)cc2Cl)C1=O	-1	0	-11	6	4	1
Cc1ccc(-n2c(C)cc(C(=O)CSc3nnnn3C)c2C)cc1	-1	0	87*	-4	-2	0
CC(=O)Nc1nc2ccccc2n1CCN(C)C	-2	-2	-13	-3	-1	0
O=C(CCN1CCCC1Cc1ccccc1)c1ccc2c(c1)OCCO2 (stereo not drawn)	-1	-5	42	/	16	8.9*
Cc1cc(C)n(-c2ccc(C(=O)OCC(=O)c3ccc(Br)s3)cc2)n1	-4	0	12	2	-4	0
